Activity calls are given as the source filed them. No cut-off for these calls is given here.
Legend:
Format in all cases: functional, cell-based
HCT-116 [1] = assay: Cytotoxicity against human HCT116 cells at 20 ug/ml after 48 hrs by MTS assay
How it was run: (§1)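 Cells seeded at (2−5) × 10^3 per well depending on growth rate, attached overnight, then medium replaced with medium containing test compound (serial dilutions from 100 mM DMSO stock) or 0.1% DMSO vehicle; cisplatin as positive control. Incubated 48 h at 37 °C, humidified 5% CO2. MTS added, 90 min at 37 °C in the dark, proliferation read. Triplicate.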

HeLa [2] = assay: Cytotoxicity against human HeLa cells at 20 ug/ml after 48 hrs by MTS assay; how it was run: as §1
MCF7 [3] = assay: Cytotoxicity against human MCF7 cells at 20 ug/ml after 48 hrs by MTS assay; how it was run: as §1
A549 [4] = assay: Cytotoxicity against human A549 cells at 20 ug/ml after 48 hrs by MTS assay; how it was run: as §1
HCT-116 [5] = assay: Cytotoxicity against human HCT116 cells after 48 hrs by MTS assay; conditions: HCT-116, 48 h
How it was run: (§2)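 MTS assay in triplicate. Cells seeded at (2−5) × 10³ per well, with the number set by growth rate, and allowed to attach overnight. Medium then replaced with medium containing 0.1% DMSO or serial dilutions of compounds made from 100 mM DMSO stocks. Cisplatin served as positive control. Incubation 48 h at 37 °C in humidified 5% CO2. MTS added, then 90 min at 37 °C in the dark. IC50 derived.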

HeLa [6] = assay: Cytotoxicity against human HeLa cells after 48 hrs by MTS assay; how it was run: as §2
A549 [7] = assay: Cytotoxicity against human A549 cells after 48 hrs by MTS assay; conditions: A549, 48 h; how it was run: as §2
MCF7 [8] = assay: Cytotoxicity against human MCF7 cells after 48 hrs by MTS assay; conditions: MCF7, 48 h; how it was run: as §1

SMILES | Activity (HCT-116 [1]) | Activity (HeLa [2]) | Activity (MCF7 [3]) | Activity (A549 [4]) | IC50 (HCT-116 [5]) [µM] | IC50 (HeLa [6]) [µM] | IC50 (A549 [7]) [µM] | IC50 (MCF7 [8]) [µM]
COC(=O)[C@]1(O)C(=O)[C@H](C)[C@H]2Oc3cccc(O)c3C(=O)[C@@H]21 | inactive | inactive | inactive | inactive | – | – | – | –
COC(=O)[C@@]1(O)c2c(oc3cccc(O)c3c2=O)S[C@@H](C)[C@H]1O [PREUSSOCHROMONE A] | – | – | – | – | 25.9 | 25.5 | 8.34 | –
COC1=CC(=O)c2c(O)cc(OC)c3c2[C@]1(O)COC3=O [PREUSSOCHROMONE C] | – | – | – | – | 15.1 | 30 | 5.75 | 41.2
COC(=O)[C@]1(O)[C@@H](O)[C@H](C)[C@H]2Oc3cccc(O)c3C(=O)[C@@H]21 | inactive | inactive | inactive | inactive | – | – | – | –
COC(=O)[C@]1(O)[C@H](O)[C@H](C)[C@H]2Oc3cccc(O)c3C(=O)[C@H]21 | inactive | inactive | inactive | inactive | – | – | – | –
COC(=O)[C@H]1c2c(oc3cccc(O)c3c2=O)C[C@](C)(O)[C@H]1O | inactive | inactive | inactive | inactive | – | – | – | –

— ChEMBL document CHEMBL2010734, “A thiopyranchromenone and other chromone derivatives from an Endolichenic fungus, Preussia africana” (J Nat Prod, 2012)
